Laboratory results from ChEMBL document CHEMBL5724801, “EUbOPEN Chemogenomics Library - Multiplex” (2024).
“And” between values parts separate entries of the source, which are not always exact repeats. Equal entries are not always repeated.

Legend:
Assay type in all cases: toxicity, cell-based
Fibroblast = assay: Multiplex assay against human fibroblast
Outline: (§1)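 Live cells were stained at seeding with Hoechst33342, BioTracker Green Microtubule Cytoskeleton Dye, MitoTracker Red and Annexin V Alexa Fluor 680. Following compound addition, they were imaged on a CQ1 microscope at 37°C and 5% CO2 and gated by CellPathfinder machine learning into Hoechst high-intensity objects or normal cells, with normal cells split into healthy, pyknosed or fragmented nuclei and pyknosed cells into mitotic or apoptotic. Tubulin, mitochondrial-mass and membrane-permeability phenotypes are per cents of healthy-nucleus cells.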

HEK-293T = assay: Multiplex assay against HEK293T; settings: human; outline: as §1
U2OS = assay: Multiplex assay against U2OS; settings: human; outline: as §1
[1] = 12 h, 1 µM, compound concentration 1 uM
[2] = 12 h, 10 µM, compound concentration 10 uM
[3] = 24 h, 1 µM, compound concentration 1 uM
[4] = 24 h, 10 µM, compound concentration 10 uM
[5] = 48 h, 1 µM, compound concentration 1 uM
[6] = 48 h, 10 µM, compound concentration 10 uM

## CCN1CCN(Cc2ccc(Nc3ncc(F)c(-c4cc(F)c5nc(C)n(C(C)C)c5c4)n3)nc2)CC1.CS(=O)(=O)O
Fibroblast; [1]
  Population Apoptotic (%): 17.78% and 12.5%
  Population Fragmented Nuclei (%): 19.76% and 8.1%
  Population Healthy Nuclei (%): 53.29% and 72.47%
  Population Hoechst High Intensity Objects (%): 0%
  Population Mitochondria Different-Phenotype (%): 15.73% and 16.2%
  Population Mitotic Cells (%): 82.22% and 87.5%
  Population Normal (%): 100%
  Population Pyknosed Nuclei (%): 26.95% and 19.43%
  Population Tubulin-Different-Phenotype (%): 38.2% and 41.9%
  Total Cell Count: 167 and 247
Fibroblast; [2]
  Population Apoptotic (%): 22.89% and 30%
  Population Fragmented Nuclei (%): 14.07% and 8.33%
  Population Healthy Nuclei (%): 54.37% and 75%
  Population Hoechst High Intensity Objects (%): 0%
  Population Mitochondria Different-Phenotype (%): 15.38% and 7.78%
  Population Mitotic Cells (%): 77.11% and 70%
  Population Normal (%): 100%
  Population Pyknosed Nuclei (%): 31.56% and 16.67%
  Population Tubulin-Different-Phenotype (%): 68.53% and 62.59%
  Total Cell Count: 263 and 360
Fibroblast; [3]
  Population Apoptotic (%): 25%
  Population Fragmented Nuclei (%): 16.76% and 6.88%
  Population Healthy Nuclei (%): 56.76%
  Population Hoechst High Intensity Objects (%): 0%
  Population Mitotic Cells (%): 89.8% and 75%
  Population Normal (%): 100%
  Population Pyknosed Nuclei (%): 26.49% and 11.59%
  Population Tubulin-Different-Phenotype (%): 43.81% and 37.78%
  Total Cell Count: 185 and 276
Fibroblast; [4]
  Population Apoptotic (%): 27.71% and 21.01%
  Population Fragmented Nuclei (%): 11.19% and 3.61%
  Population Healthy Nuclei (%): 58.84% and 63.13%
  Population Hoechst High Intensity Objects (%): 0%
  Population Mitochondria Different-Phenotype (%): 23.31% and 9.92%
  Population Mitotic Cells (%): 72.29% and 78.99%
  Population Normal (%): 100%
  Population Pyknosed Nuclei (%): 29.96% and 33.25%
  Population Tubulin-Different-Phenotype (%): 62.58% and 53.05%
  Total Cell Count: 277 and 415
Fibroblast; [5]
  Population Apoptotic (%): 23.08% and 25%
  Population Fragmented Nuclei (%): 17.96% and 9.26%
  Population Healthy Nuclei (%): 75.73% and 86.3%
  Population Hoechst High Intensity Objects (%): 0%
  Population Mitotic Cells (%): 76.92% and 75%
  Population Normal (%): 100%
  Population Pyknosed Nuclei (%): 6.31% and 4.44%
  Population Tubulin-Different-Phenotype (%): 44.23% and 44.64%
  Total Cell Count: 206 and 270
Fibroblast; [6]
  Population Apoptotic (%): 38.62% and 20.77%
  Population Fragmented Nuclei (%): 5.28% and 6.72%
  Population Healthy Nuclei (%): 58.29% and 65.97%
  Population Hoechst High Intensity Objects (%): 0%
  Population Mitotic Cells (%): 61.38% and 79.23%
  Population Normal (%): 100%
  Population Pyknosed Nuclei (%): 36.43% and 27.31%
  Population Tubulin-Different-Phenotype (%): 43.97% and 47.74%
  Total Cell Count: 398 and 670
HEK-293T; [1]
  Population Fragmented Nuclei (%): 2.72% and 5.37%
  Population Healthy Nuclei (%): 46.26% and 18.79%
  Population Hoechst High Intensity Objects (%): 1.01% and 0%
  Population Membrane Permeable-Phenotype (%): 0.74% and 0%
  Population Mitotic Cells (%): 90.67% and 79.65%
  Population Normal (%): 98.99% and 100%
  Population Pyknosed Nuclei (%): 51.02% and 75.84%
  Population Tubulin-Different-Phenotype (%): 23.53% and 64.29%
  Total Cell Count: 297 and 149
HEK-293T; [2]
  Population Fragmented Nuclei (%): 1.2% and 2.36%
  Population Hoechst High Intensity Objects (%): 0.4% and 0%
  Population Membrane Permeable-Phenotype (%): 0%
  Population Mitochondria Different-Phenotype (%): 53.85% and 28.57%
  Population Mitotic Cells (%): 88.21% and 74.36%
  Population Normal (%): 99.6% and 100%
  Population Pyknosed Nuclei (%): 78% and 92.13%
  Population Tubulin-Different-Phenotype (%): 84.62% and 28.57%
  Total Cell Count: 251 and 127
HEK-293T; [3]
  Population Fragmented Nuclei (%): 1.38% and 4.83%
  Population Healthy Nuclei (%): 71.43% and 24.14%
  Population Hoechst High Intensity Objects (%): 0.23% and 0%
  Population Membrane Permeable-Phenotype (%): 2.9% and 2.86%
  Population Mitochondria Different-Phenotype (%): 26.13% and 22.86%
  Population Mitotic Cells (%): 82.2% and 83.5%
  Population Normal (%): 99.77% and 100%
  Population Pyknosed Nuclei (%): 27.19% and 71.03%
  Population Tubulin-Different-Phenotype (%): 47.42% and 25.71%
  Total Cell Count: 435 and 145
HEK-293T; [4]
  Population Fragmented Nuclei (%): 0.69% and 4.07%
  Population Healthy Nuclei (%): 25.86% and 10.57%
  Population Hoechst High Intensity Objects (%): 0%
  Population Membrane Permeable-Phenotype (%): 0% and 23.08%
  Population Mitochondria Different-Phenotype (%): 52% and 38.46%
  Population Mitotic Cells (%): 64.32% and 55.24%
  Population Normal (%): 100%
  Population Pyknosed Nuclei (%): 73.45% and 85.37%
  Population Tubulin-Different-Phenotype (%): 93.33% and 53.85%
  Total Cell Count: 290 and 123
HEK-293T; [5]
  Population Fragmented Nuclei (%): 2.67% and 1.8%
  Population Healthy Nuclei (%): 85.01% and 53.89%
  Population Hoechst High Intensity Objects (%): 0.13% and 0%
  Population Membrane Permeable-Phenotype (%): 9.27% and 2.22%
  Population Mitochondria Different-Phenotype (%): 37.67% and 48.89%
  Population Mitotic Cells (%): 82.47% and 79.73%
  Population Normal (%): 99.87% and 100%
HEK-293T; [6]
  Population Fragmented Nuclei (%): 3.24% and 4.8%
  Population Healthy Nuclei (%): 28.78% and 13.6%
  Population Hoechst High Intensity Objects (%): 0% and 0.79%
  Population Membrane Permeable-Phenotype (%): 1.25% and 0%
  Population Mitochondria Different-Phenotype (%): 96.25% and 58.82%
  Population Mitotic Cells (%): 30.16% and 40.2%
  Population Normal (%): 100% and 99.21%
  Population Pyknosed Nuclei (%): 67.99% and 81.6%
  Population Tubulin-Different-Phenotype (%): 85% and 58.82%
  Total Cell Count: 278 and 126
U2OS; [1]
  Population Apoptotic (%): 40% and 33.33%
  Population Fragmented Nuclei (%): 3.09% and 3.21%
  Population Healthy Nuclei (%): 86.11% and 81.41%
  Population Hoechst High Intensity Objects (%): 0% and 0.64%
  Population Membrane Permeable-Phenotype (%): 3.23% and 10.24%
  Population Mitotic Cells (%): 60% and 66.67%
  Population Normal (%): 100% and 99.36%
  Population Pyknosed Nuclei (%): 10.8% and 15.38%
  Population Tubulin-Different-Phenotype (%): 6.09% and 6.3%
  Total Cell Count: 324 and 157
U2OS; [2]
  Population Apoptotic (%): 43.96% and 38.67%
  Population Fragmented Nuclei (%): 4.12% and 4.26%
  Population Healthy Nuclei (%): 70.88% and 42.55%
  Population Hoechst High Intensity Objects (%): 0%
  Population Membrane Permeable-Phenotype (%): 56.98% and 48.33%
  Population Mitotic Cells (%): 56.04% and 61.33%
  Population Normal (%): 100%
  Population Pyknosed Nuclei (%): 25% and 53.19%
  Population Tubulin-Different-Phenotype (%): 92.64% and 93.33%
  Total Cell Count: 364 and 141
U2OS; [3]
  Population Apoptotic (%): 36.67% and 46.88%
  Population Fragmented Nuclei (%): 2.68% and 4.65%
  Population Healthy Nuclei (%): 82.68% and 76.74%
  Population Hoechst High Intensity Objects (%): 0%
  Population Membrane Permeable-Phenotype (%): 3.54% and 6.06%
  Population Mitotic Cells (%): 63.33% and 53.12%
  Population Normal (%): 100%
  Population Pyknosed Nuclei (%): 14.63% and 18.6%
  Population Tubulin-Different-Phenotype (%): 7.67% and 9.85%
  Total Cell Count: 410 and 172
U2OS; [4]
  Population Apoptotic (%): 48.89% and 41.41%
  Population Fragmented Nuclei (%): 5.44% and 6.04%
  Population Healthy Nuclei (%): 59.59% and 27.52%
  Population Hoechst High Intensity Objects (%): 0%
  Population Membrane Permeable-Phenotype (%): 31.3% and 21.95%
  Population Mitotic Cells (%): 51.11% and 58.59%
  Population Normal (%): 100%
  Population Pyknosed Nuclei (%): 34.97% and 66.44%
  Population Tubulin-Different-Phenotype (%): 66.09% and 65.85%
  Total Cell Count: 386 and 149
U2OS; [5]
  Population Apoptotic (%): 47.62% and 37.14%
  Population Fragmented Nuclei (%): 4.31% and 6.15%
  Population Healthy Nuclei (%): 83.37% and 75.9%
  Population Hoechst High Intensity Objects (%): 0%
  Population Membrane Permeable-Phenotype (%): 2.58% and 6.08%
  Population Mitotic Cells (%): 52.38% and 62.86%
  Population Normal (%): 100%
  Population Pyknosed Nuclei (%): 12.33% and 17.95%
  Population Tubulin-Different-Phenotype (%): 8.92% and 12.84%
  Total Cell Count: 511 and 195
U2OS; [6]
  Population Apoptotic (%): 65% and 80.18%
  Population Fragmented Nuclei (%): 3.14% and 4.64%
  Population Healthy Nuclei (%): 34% and 21.85%
  Population Hoechst High Intensity Objects (%): 0% and 0.66%
  Population Membrane Permeable-Phenotype (%): 9.09%
  Population Mitotic Cells (%): 35% and 19.82%
  Population Normal (%): 100% and 99.34%
  Population Pyknosed Nuclei (%): 62.86% and 73.51%
  Population Tubulin-Different-Phenotype (%): 68.91% and 27.27%
  Total Cell Count: 350 and 152
